Cneo AK release: Cryptococcus neoformans lysis via adenylate kinase release. C. neoformans lysis, adenylate kinase release luminescence, 4 h; normalised: neutral wells 0, clomiphene wells 100. lysis activity, % at 15 µM. 360,000 compounds, 0.2% hits;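 active = mean lysis activity across replicates of at least 80%, whatever share of replicates individually reach that level; inactive = mean lysis activity below 80%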
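Schedule: static 4 h at 37 °C with compound, 1 h detection; system: C. neoformans cells; benchmarks: Clomiphene as positive control; buffer or medium: fresh YPD medium; measure: luminescence rise reflecting yeast cell lysis; measured by: luminescent adenylate kinase detection reagent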
F508del corr: correctors of CFTR F508del function in bronchial epithelial cells | CFBE cells, YFP halide quenching; stimulated with forskolin plus potentiator P3; % fluorescence drop versus neutral controls | activity (quench increase), % at 7.58 µM | 350,000 compounds, 0.36% hits;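 active = mean added fluorescence quench of at least 8% versus neutral control, with both replicates also reaching 8%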;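 also: cells transiently co-express mutant CFTR-F508del with the halide-sensitive YFP; corrector assay measuring rescue of mutant channel to the surface after 24 h compound exposure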
CaV13 ICDI inh: Primary screen for inhibitors of IQ motif and Ca2+-dependent inactivation inhibitor domain binding in CACNA1D, Förster resonance energy transfer in living cells, … | HEK cells, CFP/YFP FRET ICDI-IQ, plate reader, 10 min; percent FRET-ratio fall versus neutral wells | AID 743397 | inhibition, % at 12.3 µM | 340,000 compounds, 0.098% hits;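 active = mean replicate inhibition of at least 30% and at least 1% of replicates passing that level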;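 also: 0% = median of the neutral control wells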
rRNA inh HTS: selective bacterial rRNA inhibition in E. coli | GFP signal change (wild-type ribosome), % (concentration not given with the values) | 350,000 compounds, 1.6% hits | E. coli WT GFP vs humanized-ribosome RFP mutants, fluorescence, 24 h; hits give low values; DMSO median 0, no signal -100 | AID 720706;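 active = significant combined selectivity score with lowered wild-type GFP, culture density cut under 30%, mutant RFP and density less affected; inactive = any of these conditions unmet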
* = called active by the depositor; x = no result given; + = active, no number; ! = repeats disagree. Rows were chosen to be rich in hits. Some 1.7% of all compounds tested hit in one or more screens of this group.

SMILES | Cneo AK release | F508del corr | CaV13 ICDI inh | rRNA inh HTS
CCC(=O)Nc1ccc2c(c1)C(=O)N(C)[C@H]1CC[C@@H](CC(=O)Nc3cccc(OC)c3)O[C@@H]1CO2 | 5.5 | -1.7 | x | -1.8
C[C@@H]1CN([C@H](C)CO)C(=O)c2cc(NC(=O)C3CCCCC3)ccc2O[C@@H](C)CCCCO[C@@H]1CN(C)C(=O)Nc1ccccc1 | 54.2 | -3.3 | x | -1.4
C=CCn1c(=S)sc2c(=O)[nH]cnc21 | 0.2 | -0.5 | -17.2 | -23.4*
Cc1cc2c(sc3c(C)ccc(C)c32)c(C)n1 | 3.0 | 2.1 | -11.6 | -34.8*
CC(C)n1c2ccccc2c2cc([N+](=O)[O-])ccc21 | x | x | -30.5 | 5.4
NNC(=O)c1[nH]c2ccc(Br)cc2c1-c1ccccc1 | x | 7.7 | -19.4 | -25.7*
Cc1ccc(S(=O)(=O)Nc2ccc3c(c2)CC(=O)N([C@@H](C)CO)C[C@@H](C)[C@H](CN(C)C)O3)cc1 | -1.4 | 2.8 | x | 5.7
CCOc1ccc(C2C(C(=O)OC)=CN(CCOC)C=C2C(=O)OC)cc1 | -0.1 | x | -4.0 | x
COc1ccc(CN(C)C[C@H]2Oc3c(NC(=O)c4cc(C)nn4C)cccc3C(=O)N([C@H](C)CO)C[C@@H]2C)cc1 | -0.8 | -1.9 | x | -5.0
C/C=C/c1ccc([C@H]2[C@H](CO)N(S(=O)(=O)Cc3ccccc3)C23CN(C(=O)C2CC2)C3)cc1 | x | x | x | 2.8
CC(Sc1nc2ccccc2n1C)C(=O)Nc1ccc(N2CCOCC2)cc1 (stereo not drawn) | x | 3.8 | -6.8 | -22.6*
N#C/C(=N\Nc1ccc(F)cc1)C(=O)C1CC1 | 1.5 | -2.2 | -4.0 | -34.5*
CCN1CCc2c(OCC(=O)N3CCC(C)CC3)cccc2C1=O | 0.6 | -2.6 | -6.9 | -0.3
O=C(C1CCOCC1)N1CC[C@@H]2[C@H]1c1cc(Br)ccc1N[C@@H]2CO | 87.3* | 2.1 | x | 4.6
Cc1cc(-c2ccc(C)c(S(=O)(=O)NCC3CCN(Cc4cccc(F)c4)CC3)c2)on1 | 53.0 | 3.5 | -5.3 | -20.7
O=C(c1cccnc1)N1CC2(C1)[C@H](c1ccccc1)[C@@H](CO)N2C(=O)CC1CC1 | x | 3.8 | x | -2.3
CCN1/C(=C/c2sc(-c3ccccc3C)c[n+]2C)Sc2ccccc21 | x | -5.4 | + | -53.9
COc1ccccc1-c1ccc([C@@H]2[C@@H](C#N)N(C(=O)NC3CCCC3)[C@@H]2CO)cc1 | x | 1.1 | x | -3.4
NNC(=O)Cc1csc(-c2ccccc2)n1 | x | 0.7 | -3.8 | -27.9*
CCCNC(=O)C[C@H]1CC[C@H]2[C@@H](COC[C@@H](O)CN2S(=O)(=O)c2ccc(Oc3ccccc3)cc2)O1 | 90.4* | -1.3 | x | -1.7
CCOCCCNC(=S)N1CCN(c2nc(-c3ccccc3)cs2)CC1 | 0.8 | 3.5 | -2.6 | -19.7
O=C(COc1ccc(F)cc1)c1c(O)cc(O)cc1O | -0.6 | -2.4 | -6.4 | 3.1
CCc1ccc(/C=C2\SC(N3CCCC3)=NC2=O)cc1 | x | -4.9 | x | -15.2*
COC(=O)COc1ccc2c(c1)O/C(=C\c1cccc([N+](=O)[O-])c1)C2=O | 2.4 | -3.4 | -2.6 | 2.7
COc1ccc(CN(C)C[C@@H]2Oc3ccc(NS(C)(=O)=O)cc3CC(=O)N([C@H](C)CO)C[C@H]2C)cc1 | 97.1* | -1.9 | x | -0.2
SMILES | Cneo AK release | F508del corr | CaV13 ICDI inh | rRNA inh HTS
COc1ccccc1CNC(=O)C[C@H]1CC[C@H](NC(=O)CN(C)C)[C@@H](CO)O1 | -4.0 | -1.8 | x | -1.2
CCc1c(O)nc(SCC(=O)Nc2nc3ccccc3s2)n(-c2ccccc2)c1=O | 3.1 | -2.1 | -14.3 | -29.7
CCc1cc2c(N3CCN(C(=O)c4ccco4)CC3)ncnc2s1 | 2.7 | -1.3 | 5.1 | -30.0*
Cc1ccccc1NC1=C(C(=O)c2ccccc2)N(C)S(=O)(=O)c2ccccc21 | -0.2 | x | -4.1 | x
COc1cccc2cc(C(=O)C3=C(O)C(=O)N(c4cc(C)on4)C3c3cccs3)oc12 (stereo not drawn) | -0.6 | -0.3 | -3.8 | -25.6*
COc1ccc2c3c([nH]c2c1)[C@H](CO)N(Cc1ccccc1)CC31CN(S(C)(=O)=O)C1 | x | x | x | 0.0
